The Kd is the equilibrium constant for the complex coming apart. One may read the IC50 as the midpoint of a concentration-inhibition curve. As usually defined, the inhibition is the change of the read-out against control, counted positive when it falls.

Where two headings read alike, the source gives them in different places. Non-standard residues stand in square brackets, D forms with d. Residues, ends and D or L forms follow the SMILES beside them. *: point of attachment. 5FAM = O=C1OC2(c3ccc(O)cc3Oc3cc(O)ccc32)c2ccc(C(=O)*)cc21; Trp(6-Cl) = N[C@@H](Cc1c[nH]c2cc(Cl)ccc12)C(=O)O; pY = N[C@@H](Cc1ccc(OP(=O)(O)O)cc1)C(=O)O; Ac3c = NC1(C(=O)O)CC1; Aib = CC(C)(N)C(=O)O; βAla = NCCC(=O)O

Consider four compounds from article PMC8775362 (Molecular pharmaceutics, 2021).

In one data set the target is MDM2. The settings on record: cited from earlier work.
The conditions of data set [1]: cited from earlier work.
In data set [2] the test system is HepG2 human hepatocellular carcinoma cells. Kind of data set: Cell uptake and specificity of [^18F]6 in HepG2 cells. The format is cell-based. Summed up: (§1)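 Cells (HepG2 in MEM, SJSA-1 in RPMI 1640, both with 10% FBS) were seeded at 2×10^5/well and held overnight at 37°C. Medium was swapped for serum-free medium holding 18.5 kBq tracer; incubation was at 37°C for 0.5, 1 or 2 h. Blocking used unlabeled parent inhibitor, either 5–50 µM for 1 h or 25 µM for the time course.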

Data set [3] has as its system SJSA-1 human osteosarcoma cells. In words: Cell uptake and specificity of [^18F]6 in SJSA-1 cells. The format is cell-based. Summed up: as §1
In the next data set the test system is P-glycoprotein. The settings on record: neuroblastoma cells; cited from earlier work.

For `CSCC[C@H](NC(=O)[C@H](Cc1ccccc1)NC(=O)CCNC(=O)CCNC(=O)c1ccc2c(c1)C(=O)OC21c2ccc(O)cc2Oc2cc(O)ccc21)C(=O)NC(C)(C)C(=O)N[C@@H](Cc1ccc(OP(=O)(O)O)cc1)C(=O)N[C@@H](Cc1c[nH]c2cc(Cl)ccc12)C(=O)N[C@@H](CCC(=O)O)C(=O)NC1(C(=O)N[C@@H](CC(C)C)C(=O)N[C@@H](CC(N)=O)C(N)=O)CC1` [5-FAM-PMDM6] ({5FAM-βAla-βAla}-FM[Aib][pY][Trp(6-Cl)]E[Ac3c]LN-NH2; N-terminus and C-terminus assumed), the Kd at MDM2 (read-out: binding affinity (Kd) towards MDM2, literature, same assay) was 1 ± 0.1 nM.
Turning to `CC(C)[C@@H](CS(=O)(=O)C(C)C)N1C(=O)[C@@](C)(CC(=O)O)C[C@H](c2cccc(Cl)c2)[C@H]1c1ccc(Cl)cc1` [AMG232], in the data set with MDM2 (read-out: IC50 inhibiting the MDM2-p53 interaction), the IC50 is […].
As to `COc1cc(C(=O)O)ccc1NC(=O)[C@@H]1N[C@@H](CC(C)(C)C)[C@](C#N)(c2ccc(Cl)cc2F)[C@H]1c1cccc(Cl)c1F` [RG7388, Idasanutlin], in data set [1], the “stability in humans in vivo” value is “fully stable”. The IC50 in the data set with MDM2 (read-out: IC50 disrupting the MDM2-p53 interaction) was […]. In addition, the “effect of blocking on [^18F]6 uptake” value is listed as “significantly decreased” in data set [2] (HepG2, 25 μM RG7388, all time points 30-120 min) and “significantly decreased” in data set [3] (SJSA-1, 25 μM RG7388, all time points 30-120 min). For the same compound, the inhibition at 50 µM was over 80% in data set [2] (Homo sapiens, HepG2, 1 h, read-out: inhibition of [^18F]6 uptake) and over 80% in data set [3] (Homo sapiens, SJSA-1, 1 h, read-out: inhibition of [^18F]6 uptake). Moreover, the “substrate of P-glycoprotein” value in the data set with P-glycoprotein was “not a good substrate”.
As for `COc1ccc2[nH]c3c(-c4cccc5ccccc45)nccc3c2c1` [SP-141], on MDM2 (read-out: binding affinity Kd), the Kd was 43 nM.
